OX1R antag-1 = antagonists of human orexin 1 receptor (OX1R). Orexin/Hypocretin receptor type 1 (Homo sapiens), O43613. OX1R-expressing cells, FRET antagonist read-out. inhibition, % at 6.6 µM. 330,000 compounds, 1.8% hits. AID 485270, 2010; in the data active = inhibition mostly above about 38%, no sharp cut-off; inactive = mostly below about 40%;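 also: 0% = agonist challenge alone and 100% = reference antagonist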
OX1R antag-2 = OX1R (HCRTR1) antagonists, primary screen, fluorescence, CHO/OX1R cells, Fluo-8 calcium, orexin A | Orexin/Hypocretin receptor type 1 (Homo sapiens), O43613 | Fluo-8 calcium fluorescence | inhibition, % at 5 µM | 330,000 compounds, 0.43% hits | AID 434989, 2010;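 active = inhibition above its plate's threshold, mean inhibition of all tested compounds on the plate plus 3 SD, cut at about 37% in these data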;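 also: 0% = orexin A challenge wells and 100% = SB-334867-A antagonist wells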
CHO parental Ca = ATP-evoked calcium signal inhibitors, parental CHO, primary screen, counter-screen for OX1R antagonist project, cell-based, fluorescence, Fluo-8 calcium dye | parental CHO-K1, ATP-induced calcium, Fluo-8 fluorescence | inhibition, % at 5.6 µM | 330,000 compounds, 0.63% hits | AID 463079, 2010;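 active = inhibition above that plate's mean sample inhibition plus 3 SD, cut at about 26% in these data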;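 also: 0% = ATP-challenged DMSO wells and 100% = DMSO wells without ATP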
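Assay system – parental CHO cells · Reagent – ATP stimulus · Detection – intracellular calcium via Fluo-8 no-wash fluorescent dye · Evaluation – percent inhibition of ATP-evoked calcium rise, normalized to controls · Controls – ATP wells versus no-ATP DMSO wells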
TAAR1 antag = human TAAR1 antagonists, primary screen, Fluo-8 calcium fluorescence, CHO RD-HGA16 cells; antagonist; Trace amine-associated receptor 1 (Homo sapiens), Q96RJ0; 360,000 compounds, 1.5% hits; inhibition, % at 3 µM; AID 624466, 2012;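 active = inhibition above a per-plate cutoff, the mean inhibition of test compounds on that plate plus 3 SD, cut at about 49% in these data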;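 also: 0% = DMSO plus EC80 beta-PEA response and 100% = DMSO alone without agonist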
Target sequence (Q96RJ0 whole entry, looked up): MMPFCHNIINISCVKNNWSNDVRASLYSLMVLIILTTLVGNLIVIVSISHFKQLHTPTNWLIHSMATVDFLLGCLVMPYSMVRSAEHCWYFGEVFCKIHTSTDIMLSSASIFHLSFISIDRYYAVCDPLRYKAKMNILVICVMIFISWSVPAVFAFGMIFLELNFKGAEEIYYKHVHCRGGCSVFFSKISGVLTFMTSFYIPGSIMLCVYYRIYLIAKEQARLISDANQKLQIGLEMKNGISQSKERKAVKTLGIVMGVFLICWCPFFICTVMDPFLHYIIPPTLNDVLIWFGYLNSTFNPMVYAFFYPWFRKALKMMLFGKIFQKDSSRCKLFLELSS
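Assay system: RD-HGA16 CHO cells with stable hTAAR1 and Gα16 / Reagent: EC80 β-phenethylamine stimulus / Doses: 3 µM, single point / Timing: dye loading 75 min at 37 °C, then 30 min room temperature / Measured by: Fluo-8 intracellular calcium dye fluorescence, real-time kinetic reads / Controls: vehicle wells and EC80 agonist wells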
NTR1 ag = agonists of human NTR1, primary screen, imaging, U2OS cells, beta-arrestin-GFP, high content. Neurotensin receptor type 1 (Homo sapiens), P30989. NTR1-U2OS beta-arrestin-GFP spot imaging, agonist mode. activation, % at 20 µM. 330,000 compounds, 0.17% hits. AID 493036, 2011;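 active = activation at or above 40% of the spot to cytoplasm intensity ratio, with at least 20 cells analyzed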;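 also: 0% = DMSO without peptide and 100% = 100 nM NTR1 peptide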
TAAR1 ag = human TAAR1 agonists, primary screen, Fluo-8 calcium fluorescence, CHO RD-HGA16 cells; activation, % at 3 µM; vehicle wells 0%, saturating PEA agonist 100%; Trace amine-associated receptor 1 (Homo sapiens), Q96RJ0; 360,000 compounds, 0.99% hits;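 active = activation above the mean activation of all test compounds in the run plus 3 SD, cut at about 38% in these data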
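System: CHO-derived RD-HGA16 cells with stable Gα16 and human TAAR1 / Times: 17-24 h plating, Fluo-8 75 min 37 °C, 30 min RT / Technique: calcium-sensitive Fluo-8 signal, excitation 470-495, emission 515-575 nm / Measure: % activation relative to PEA EC100 response / Benchmarks: DMSO and PEA EC100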
TAAR1 ag confirm = human TAAR1 agonists, retest of hits, confirmation, Fluo-8 calcium fluorescence, CHO RD-HGA16 cells; activation, % at 3 µM; scaled: DMSO 0%, maximal phenethylamine 100%; shares compounds with TAAR1 ag; AID 651783, 2012; 2,400 compounds, 82% hits;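 active = activation above a cutoff set at the run's mean compound activation plus 3 SD, cut at about 39% in these data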
Ga16 ag counter = nonselective calcium mobilization agonists, CHO-Ga16 cells, counter-screen for hTAAR1 agonist project, cell-based, fluorescence, CHO-Ga16 parental line; Fluo-8 calcium fluorescence; normalized to maximal ATP response, DMSO zero; activation, % at 3 µM; shares compounds with TAAR1 ag; 2,400 compounds, 50% hits;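 active = activation above the run cutoff, the mean activation over all tested wells plus 3 SD, cut at about 12% in these data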;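 also: 0% = DMSO wells and 100% = maximal ATP response on the peak over basal ratio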
TAAR1 desens = TAAR1 desensitization by agonist hits, confirmation, counter-screen for TAAR1 agonist project, cell-based, fluorescence, tachyphylaxis | 2,400 compounds, 46% hits | inhibition, % at 3 µM | CHO RD-HGA16 hTAAR1, Fluo-8 calcium, beta-PEA response inhibition | shares compounds with TAAR1 ag | AID 651951, 2012;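 active = inhibition above the run cutoff, the mean inhibition of all test compounds plus 3 SD, cut at about 49% in these data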;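 also: beta-PEA stimulus applied at its EC80; loss of beta-PEA calcium signal after compound pretreatment read as receptor desensitization; 0% = DMSO with beta-PEA at EC80 and 100% = DMSO alone without agonist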
Ga16 nonsel ant = inhibition of ATP-evoked calcium response in CHO-Ga16 cells, counter-screen for TAAR1 agonist project, cell-based, fluorescence. shares compounds with TAAR1 ag. CHO-Ga16 ATP-induced calcium, Fluo-8 fluorescence. 2,400 compounds, 39% hits. inhibition, % at 3 µM;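 active = inhibition above the plate's mean compound inhibition plus 3 SD, computed per plate, cut at about 22% in these data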;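 also: 0% = EC80 ATP with DMSO and 100% = DMSO wells without ATP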
Starred values were filed as active, the others as inactive. The list is not random: actives were taken first. Their share in the collection is about 4%.

Screening CCOC(=O)C1=CCN(S(C)(=O)=O)C1c1ccc(Cl)cc1 (stereo unspecified) returned TAAR1 antag -13 and TAAR1 ag 4.
Cc1c(C(=O)N2CCCC2)c(S(=O)(=O)N2CCN(c3ccccc3F)CC2)c(C)n1C was read as OX1R antag-1 4, OX1R antag-2 -12, CHO parental Ca -16, TAAR1 antag -15, NTR1 ag 0 and TAAR1 ag 7.
CC(C)CN(C(=O)COC(=O)/C=C/c1ccc(Cl)c(Cl)c1)c1c(N)n(Cc2ccccc2)c(=O)[nH]c1=O was read as TAAR1 antag -18, NTR1 ag 11 and TAAR1 ag 4.
Screening S=c1nc(NCCc2ccccc2Cl)c2ccccc2[nH]1 returned TAAR1 antag 45, NTR1 ag 10, TAAR1 ag 52*, TAAR1 ag confirm 33, Ga16 ag counter 11, TAAR1 desens 20 and Ga16 nonsel ant 22*.
For NC(N)=N/N=C(\N=Nc1ccccc1)c1ccc(Cl)cc1 the results were TAAR1 antag 28, TAAR1 ag 49*, TAAR1 ag confirm 76*, Ga16 ag counter 38*, TAAR1 desens 77* and Ga16 nonsel ant 50*.
O=C(CN(Cc1ccccc1Cl)C(=O)c1csnn1)NCCc1ccccc1 was read as OX1R antag-1 14, OX1R antag-2 -13, CHO parental Ca -10, TAAR1 antag 0, NTR1 ag -1 and TAAR1 ag 1.
Screening O=C(CN1CCCCC1)NC(=O)NC1CCCCC1 returned OX1R antag-1 0, OX1R antag-2 -22, CHO parental Ca -13, TAAR1 antag -4, NTR1 ag -1 and TAAR1 ag 5.
CC(C)c1ccc(OCC(=O)NNC(=S)NC(=O)c2ccco2)c(Br)c1 was read as OX1R antag-1 -4, OX1R antag-2 10, CHO parental Ca -2, TAAR1 antag 7, NTR1 ag 5, TAAR1 ag 44*, TAAR1 ag confirm 81*, Ga16 ag counter 59*, TAAR1 desens 70* and Ga16 nonsel ant 51*.
For CC(=O)Nc1ccc(S(=O)(=O)N(CCCN2CCOCC2)Cc2cccs2)cc1 the results were OX1R antag-1 5, OX1R antag-2 -1, CHO parental Ca -20, TAAR1 antag 9, NTR1 ag -1 and TAAR1 ag 7.
Screening NC(Cc1ccc(F)cc1)c1csc(Nc2ccc(C(F)(F)F)cn2)n1 (stereo unspecified) returned TAAR1 antag 45, TAAR1 ag 74*, TAAR1 ag confirm 49*, Ga16 ag counter 27*, TAAR1 desens 38 and Ga16 nonsel ant 35*.
Screening COc1ccc2c(c1)C(SCC(=O)NCCc1ccccc1)CC(C)(C)O2 (stereo unspecified) returned OX1R antag-1 16, OX1R antag-2 -32, CHO parental Ca -14, TAAR1 antag 61*, NTR1 ag 0, TAAR1 ag 68*, TAAR1 ag confirm 73*, Ga16 ag counter 1, TAAR1 desens 76* and Ga16 nonsel ant 16.
For O=C(CN1CCN(Cc2ccccc2Cl)CC1)N=Nc1c(O)[nH]c2ccccc12 the results were OX1R antag-1 39, OX1R antag-2 4, CHO parental Ca -20, TAAR1 antag 6, NTR1 ag 2 and TAAR1 ag 5.
COc1ccc(C(CCN2CCCC(C)C2)c2c(OC)cc(OC)c3c(-c4ccccc4)cc(=O)oc23)cc1 (stereo unspecified) was read as OX1R antag-1 16, OX1R antag-2 11, CHO parental Ca 3, TAAR1 antag 45, NTR1 ag 25, TAAR1 ag 56*, TAAR1 ag confirm 47*, Ga16 ag counter 37*, TAAR1 desens 47 and Ga16 nonsel ant 42*.
For Cc1cc2c(cc1S(=O)(=O)CCC(=O)NCCc1ccccc1)OCC(=O)N2 the results were OX1R antag-1 23, OX1R antag-2 -25, CHO parental Ca -6, TAAR1 antag 52*, NTR1 ag -1, TAAR1 ag 89*, TAAR1 ag confirm 101*, Ga16 ag counter 0, TAAR1 desens 75* and Ga16 nonsel ant 1.
Screening C[C@H](NC(=O)[C@@H]1CSC2c3ccccc3C(=O)N21)C(=O)NCCc1ccccc1 (stereo partly specified) returned OX1R antag-1 13, OX1R antag-2 -11, CHO parental Ca -16, TAAR1 antag 15, NTR1 ag -1, TAAR1 ag 68*, TAAR1 ag confirm 81*, Ga16 ag counter 0, TAAR1 desens 41 and Ga16 nonsel ant 6.
COc1ccc(N2CC(C(=O)Nc3c(C(N)=O)oc4ccccc34)CC2=O)cc1 (stereo unspecified) was read as OX1R antag-1 -3, OX1R antag-2 -18, CHO parental Ca -8, TAAR1 antag 28, NTR1 ag -2 and TAAR1 ag 4.
Screening CCc1ccc(Cn2nnc(C(=O)Nc3ccc(OC)cc3OC)c2N)cc1 returned OX1R antag-1 20, OX1R antag-2 14, CHO parental Ca 3, TAAR1 antag 10, NTR1 ag 3, TAAR1 ag 72*, TAAR1 ag confirm 60*, Ga16 ag counter 22*, TAAR1 desens 25 and Ga16 nonsel ant 20.

Compound activity from PubChem.
